Tested on: U2OS
Experiment: Multiplex assay against U2OS
Assay type: toxicity, cell-based
Conditions: human
Procedure, shortened: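 Tubulin, mitochondrial-mass and membrane-permeability phenotypes are per cents of healthy-nucleus cells. Cells were gated by CellPathfinder machine learning into Hoechst high-intensity objects or normal cells, normal cells into healthy, pyknosed or fragmented nuclei, and pyknosed cells into mitotic or apoptotic. Before that, live cells stained at seeding with Hoechst33342, BioTracker Green Microtubule Cytoskeleton Dye, MitoTracker Red and Annexin V Alexa Fluor 680 were imaged on a CQ1 microscope at 37°C and 5% CO2 after compound addition.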

[1] = 12 h, 1 µM, compound concentration 1 uM, replicate 1
[2] = 12 h, 1 µM, compound concentration 1 uM, replicate 2
[3] = 12 h, 10 µM, compound concentration 10 uM, replicate 1
[4] = 12 h, 10 µM, compound concentration 10 uM, replicate 2
[5] = 24 h, 1 µM, compound concentration 1 uM, replicate 1
[6] = 24 h, 1 µM, compound concentration 1 uM, replicate 2
[7] = 24 h, 10 µM, compound concentration 10 uM, replicate 1
[8] = 24 h, 10 µM, compound concentration 10 uM, replicate 2
[9] = 48 h, 1 µM, compound concentration 1 uM, replicate 1
[10] = 48 h, 1 µM, compound concentration 1 uM, replicate 2
[11] = 48 h, 10 µM, compound concentration 10 uM, replicate 1
[12] = 48 h, 10 µM, compound concentration 10 uM, replicate 2

## CCCn1c(=O)c2[nH]c(C3CCCC3)nc2n(CCC)c1=O [1,3-DIPROPYL-8-CYCLOPENTYLXANTHINE [DPCPX]]
[1]
  Population Apoptotic (%): 87%
  Population Fragmented Nuclei (%): 25%
  Population Healthy Nuclei (%): 64%
  Population Hoechst High Intensity Objects (%): 1%
  Population Membrane Permeable-Phenotype (%): 1%
  Population Mitochondria Different-Phenotype (%): 3%
  Population Mitotic Cells (%): 12%
  Population Normal (%): 98%
  Population Pyknosed Nuclei (%): 9%
  Population Tubulin-Different-Phenotype (%): 1%
  Total Cell Count: 250
[2]
  Population Apoptotic (%): 93%
  Population Fragmented Nuclei (%): 15%
  Population Healthy Nuclei (%): 72%
  Population Hoechst High Intensity Objects (%): 0%
  Population Membrane Permeable-Phenotype (%): 7%
  Population Mitochondria Different-Phenotype (%): 4%
  Population Mitotic Cells (%): 6%
  Population Normal (%): 100%
  Population Pyknosed Nuclei (%): 12%
  Population Tubulin-Different-Phenotype (%): 5%
  Total Cell Count: 125
[3]
  Population Apoptotic (%): 68%
  Population Fragmented Nuclei (%): 30%
  Population Healthy Nuclei (%): 60%
  Population Hoechst High Intensity Objects (%): 2%
  Population Membrane Permeable-Phenotype (%): 5%
  Population Mitochondria Different-Phenotype (%): 1%
  Population Mitotic Cells (%): 31%
  Population Normal (%): 97%
  Population Pyknosed Nuclei (%): 9%
  Population Tubulin-Different-Phenotype (%): 3%
  Total Cell Count: 206
[4]
  Population Apoptotic (%): 100%
  Population Fragmented Nuclei (%): 21%
  Population Healthy Nuclei (%): 69%
  Population Hoechst High Intensity Objects (%): 3%
  Population Membrane Permeable-Phenotype (%): 6%
  Population Mitochondria Different-Phenotype (%): 9%
  Population Mitotic Cells (%): 0%
  Population Normal (%): 96%
  Population Pyknosed Nuclei (%): 8%
  Total Cell Count: 96
[5]
  Population Apoptotic (%): 83%
  Population Fragmented Nuclei (%): 24%
  Population Healthy Nuclei (%): 68%
  Population Hoechst High Intensity Objects (%): 3%
  Population Membrane Permeable-Phenotype (%): 5%
  Population Mitochondria Different-Phenotype (%): 3%
  Population Mitotic Cells (%): 16%
  Population Normal (%): 96%
  Population Pyknosed Nuclei (%): 7%
  Population Tubulin-Different-Phenotype (%): 4%
  Total Cell Count: 261
[6]
  Population Apoptotic (%): 87%
  Population Fragmented Nuclei (%): 13%
  Population Healthy Nuclei (%): 74%
  Population Hoechst High Intensity Objects (%): 2%
  Population Membrane Permeable-Phenotype (%): 8%
  Population Mitotic Cells (%): 12%
  Population Normal (%): 97%
  Population Pyknosed Nuclei (%): 11%
  Total Cell Count: 138
[7]
  Population Apoptotic (%): 89%
  Population Fragmented Nuclei (%): 27%
  Population Healthy Nuclei (%): 64%
  Population Hoechst High Intensity Objects (%): 2%
  Population Membrane Permeable-Phenotype (%): 7%
  Population Mitochondria Different-Phenotype (%): 0%
  Population Mitotic Cells (%): 10%
  Population Normal (%): 97%
  Population Pyknosed Nuclei (%): 8%
  Population Tubulin-Different-Phenotype (%): 0%
  Total Cell Count: 234
[8]
  Population Apoptotic (%): 100%
  Population Fragmented Nuclei (%): 21%
  Population Healthy Nuclei (%): 71%
  Population Hoechst High Intensity Objects (%): 4%
  Population Membrane Permeable-Phenotype (%): 3%
  Population Mitochondria Different-Phenotype (%): 3%
  Population Mitotic Cells (%): 0%
  Population Normal (%): 95%
  Population Pyknosed Nuclei (%): 6%
  Total Cell Count: 120
[9]
  Population Apoptotic (%): 86%
  Population Fragmented Nuclei (%): 20%
  Population Healthy Nuclei (%): 69%
  Population Hoechst High Intensity Objects (%): 1%
  Population Membrane Permeable-Phenotype (%): 3%
  Population Mitochondria Different-Phenotype (%): 1%
  Population Mitotic Cells (%): 13%
  Population Normal (%): 98%
  Population Pyknosed Nuclei (%): 10%
  Population Tubulin-Different-Phenotype (%): 2%
  Total Cell Count: 364
[10]
  Population Apoptotic (%): 92%
  Population Fragmented Nuclei (%): 17%
  Population Hoechst High Intensity Objects (%): 2%
  Population Membrane Permeable-Phenotype (%): 8%
  Population Mitochondria Different-Phenotype (%): 4%
  Population Mitotic Cells (%): 8%
  Population Normal (%): 97%
  Population Pyknosed Nuclei (%): 13%
  Population Tubulin-Different-Phenotype (%): 3%
  Total Cell Count: 196
[11]
  Population Apoptotic (%): 77%
  Population Fragmented Nuclei (%): 24%
  Population Healthy Nuclei (%): 62%
  Population Hoechst High Intensity Objects (%): 2%
  Population Membrane Permeable-Phenotype (%): 4%
  Population Mitochondria Different-Phenotype (%): 1%
  Population Mitotic Cells (%): 22%
  Population Normal (%): 97%
  Population Pyknosed Nuclei (%): 12%
  Population Tubulin-Different-Phenotype (%): 3%
  Total Cell Count: 322
[12]
  Population Apoptotic (%): 100%
  Population Fragmented Nuclei (%): 19%
  Population Healthy Nuclei (%): 73%
  Population Hoechst High Intensity Objects (%): 3%
  Population Membrane Permeable-Phenotype (%): 5%
  Population Mitochondria Different-Phenotype (%): 3%
  Population Mitotic Cells (%): 0%
  Population Normal (%): 96%
  Population Pyknosed Nuclei (%): 6%
  Population Tubulin-Different-Phenotype (%): 0%
  Total Cell Count: 165
